Results from ChEMBL document CHEMBL3739314, “Discovery of Nanomolar Dengue and West Nile Virus Protease Inhibitors Containing a 4-Benzyloxyphenylglycine Residue” (J Med Chem, 2015).

Legend:
[1] = target: Prothrombin (Homo sapiens) (UniProt P00734); assay: Inhibition of thrombin (unknown origin) using Boc-Val-Pro-Arg-AMC as substrate at 25 uM preincubated with protein for 15 mins followed by substrate addition measured for 10 mins by continuous fluorimetric assay relative to control
West Nile virus = assay: Inhibition of West Nile virus NS2B-NS3 protease using 2-Abz-Gly-Leu-Lys-Arg-Gly-Gly-[…]-Tyr-NH2 as substrate at 50 uM preincubated with protein for 15 mins followed by substrate addition measured for 15 mins by FRET assay
Summary of the method: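 Linked WNV NS2B-NS3 protease (150 nM) was preincubated 15 min with inhibitor (50 μM final) in 50 mM Tris-HCl pH 9, 10% ethylene glycol, 0.0016% Brij 58. […] Percent inhibition was taken from the slope relative to the no-inhibitor control, in triplicate.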

[2] = Inhibition of West Nile virus NS2B-NS3 protease using 2-Abz-Gly-Leu-Lys-Arg-Gly-Gly-[…]-Tyr-NH2 as substrate preincubated with protein for 15 mins followed by substrate addition measured for 15 mins by FRET assay
Summary of the method: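 WNV NS2B-NS3 linked construct at 75 nM (40 nM in one case) in pH 9 Tris buffer, preincubated 15 min with eight inhibitor concentrations (ranges 0–1 up to 0–50 μM). Substrate was 50 μM, with FRET readout over 15 min. IC50 was fitted from triplicates.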

[3] = Inhibition of Dengue virus serotype-2 NS2B-NS3 protease using 2-Abz-Nle-Lys-Arg-Arg-Ser-(3-NO2)-Tyr-NH2 as substrate preincubated with protein for 15 mins followed by substrate addition measured for 15 mins by FRET assay; design: species or system dengue virus type 2
Summary of the method: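 DENV-2 NS2B-NS3 linked construct at 30 nM (15 nM in some cases), same pH 9 Tris buffer, 15 min preincubation and FRET read-out. Eight inhibitor concentrations spanned 0–1, 0–2, 0–6 or 0–50 μM, with substrate at 50 μM. IC50 was fitted from triplicates.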

SMILES | inhibition [1] [%] | inhibition (West Nile virus) [%] | IC50 [2] [nM] | IC50 [3] [nM]
COc1cccc(COc2ccc([C@@H](NC(=O)[C@H](CCCCN)NC(=O)[C@H](CCCNC(=N)N)NC(=O)c3ccccc3)C(N)=O)cc2)c1 | < 30 | 99 | 804 | 147
N=C(N)NCCC[C@H](NC(=O)c1ccccc1C(F)(F)F)C(=O)N[C@@H](CCCCN)C(=O)N[C@@H](C(N)=O)c1ccc(OCc2ccccc2)cc1 | < 30 | 98.7 | 434 | 301
N=C(N)NCCC[C@H](NC(=O)c1scc2c1OCCO2)C(=O)N[C@@H](CCCCN)C(=O)N[C@@H](C(N)=O)c1ccc(OCc2ccccc2)cc1 | < 30 | 96.2 | – | 194
N=C(N)NCCC[C@H](NC(=O)c1ccc(C=O)cc1)C(=O)N[C@@H](CCCCN)C(=O)N[C@@H](C(N)=O)c1ccc(OCc2ccccc2)cc1 | < 30 | 83 | – | 232
N=C(N)NCCC[C@H](NC(=O)c1ccccc1)C(=O)N[C@@H](CCCCN)C(=O)N[C@@H](C(N)=O)c1ccc(OCc2ccc(Cl)c(Cl)c2)cc1 | < 30 | 97.8 | 615 | 177
N=C(N)NCCC[C@H](NC(=O)C1CCC1)C(=O)N[C@@H](CCCCN)C(=O)N[C@@H](C(N)=O)c1ccc(OCc2ccccc2)cc1 | < 30 | 98 | 434 | 631
N#Cc1ccc(COc2ccc([C@@H](NC(=O)[C@H](CCCCN)NC(=O)[C@H](CCCNC(=N)N)NC(=O)c3ccccc3)C(N)=O)cc2)cc1 | < 30 | 99.9 | 213 | 399
N=C(N)NCCC[C@H](NC(=O)c1ccccc1)C(=O)N[C@@H](CCCCN)C(=O)N[C@@H](C(N)=O)c1ccc(OCc2ccc(C(F)(F)F)cc2)cc1 | < 30 | 99.7 | 224 | 69
N=C(N)NCCC[C@H](NC(=O)/C=C/c1ccccc1)C(=O)N[C@@H](CCCCN)C(=O)N[C@@H](C(N)=O)c1ccc(OCc2ccccc2)cc1 | < 30 | 99.7 | 561 | 323
N=C(N)NCCC[C@H](NC(=O)c1cscn1)C(=O)N[C@@H](CCCCN)C(=O)N[C@@H](C(N)=O)c1ccc(OCc2ccccc2)cc1 | < 30 | 100 | 348 | 173
N=C(N)NCCC[C@H](NC(=O)c1cc2ccsc2s1)C(=O)N[C@@H](CCCCN)C(=O)N[C@@H](C(N)=O)c1ccc(OCc2ccccc2)cc1 | < 30 | 96.6 | – | 505
N=C(N)NCCC[C@H](NC(=O)C1CCCC1)C(=O)N[C@@H](CCCCN)C(=O)N[C@@H](C(N)=O)c1ccc(OCc2ccccc2)cc1 | < 30 | 96.3 | – | 701
N=C(N)NCCC[C@H](NC(=O)c1ccccc1)C(=O)N[C@@H](CCCCN)C(=O)N[C@@H](C(N)=O)c1ccc(OCc2ccccc2Cl)cc1 | < 30 | 98.1 | 406 | 321
CC(=O)c1ccc(C(=O)N[C@@H](CCCNC(=N)N)C(=O)N[C@@H](CCCCN)C(=O)N[C@@H](C(N)=O)c2ccc(OCc3ccccc3)cc2)cc1 | < 30 | 84.6 | – | 1040
N=C(N)NCCC[C@H](NC(=O)c1cncs1)C(=O)N[C@@H](CCCCN)C(=O)N[C@@H](C(N)=O)c1ccc(OCc2ccccc2)cc1 | < 30 | 97.4 | – | 304
N=C(N)NCCC[C@H](NC(=O)CCc1ccccc1)C(=O)N[C@@H](CCCCN)C(=O)N[C@@H](C(N)=O)c1ccc(OCc2ccccc2)cc1 | < 30 | 87.4 | – | 906

SMILES | inhibition [1] [%] | inhibition (West Nile virus) [%] | IC50 [2] [nM] | IC50 [3] [nM]
N=C(N)NCCC[C@H](NC(=O)c1ccccc1)C(=O)N[C@@H](CCCCN)C(=O)N[C@@H](C(N)=O)c1ccc(OCc2ccccc2Br)cc1 | < 30 | 96.7 | – | 366
N=C(N)NCCC[C@H](NC(=O)c1ccccc1)C(=O)N[C@@H](CCCCN)C(=O)N[C@@H](C(N)=O)c1ccc(OCc2ccc(N)cc2)cc1 | < 30 | 85.1 | – | 1990
N=C(N)NCCC[C@H](NC(=O)C1CCCCC1)C(=O)N[C@@H](CCCCN)C(=O)N[C@@H](C(N)=O)c1ccc(OCc2ccccc2)cc1 | < 30 | 95.7 | – | 781
N=C(N)NCCC[C@H](NC(=O)c1cc2sccc2s1)C(=O)N[C@@H](CCCCN)C(=O)N[C@@H](C(N)=O)c1ccc(OCc2ccccc2)cc1 | < 30 | 92.5 | – | 401
N=C(N)NCCC[C@H](NC(=O)c1ccccc1)C(=O)N[C@@H](CCCCN)C(=O)N[C@@H](C(N)=O)c1ccc(OCc2ccccc2C(F)(F)F)cc1 | < 30 | 97 | – | 181
N=C(N)NCCC[C@H](NC(=O)c1sccc1-n1cccc1)C(=O)N[C@@H](CCCCN)C(=O)N[C@@H](C(N)=O)c1ccc(OCc2ccccc2)cc1 | < 30 | 94.3 | – | 322
Cc1ccc(C(=O)N[C@@H](CCCNC(=N)N)C(=O)N[C@@H](CCCCN)C(=O)N[C@@H](C(N)=O)c2ccc(OCc3ccccc3)cc2)s1 | < 30 | 92.6 | – | 364
CC(C)(C)c1ccc(COc2ccc([C@@H](NC(=O)[C@H](CCCCN)NC(=O)[C@H](CCCNC(=N)N)NC(=O)c3ccccc3)C(N)=O)cc2)cc1 | < 30 | 85.6 | – | 173
N=C(N)NCCC[C@H](NC(=O)c1cccnc1)C(=O)N[C@@H](CCCCN)C(=O)N[C@@H](C(N)=O)c1ccc(OCc2ccccc2)cc1 | < 30 | 96.4 | – | 262
N=C(N)NCCC[C@H](NC(=O)c1ccccc1)C(=O)N[C@@H](CCCCN)C(=O)N[C@@H](C(N)=O)c1ccc(OCc2ccc(OC(F)(F)F)cc2)cc1 | < 30 | 97.1 | – | 182
N=C(N)NCCC[C@H](NC(=O)c1cccc(F)c1)C(=O)N[C@@H](CCCCN)C(=O)N[C@@H](C(N)=O)c1ccc(OCc2ccccc2)cc1 | < 30 | 95.5 | – | 466
N=C(N)NCCC[C@H](NC(=O)c1ccc(F)cc1)C(=O)N[C@@H](CCCCN)C(=O)N[C@@H](C(N)=O)c1ccc(OCc2ccccc2)cc1 | < 30 | 92.9 | – | 639
N=C(N)NCCC[C@H](NC(=O)c1ccccc1)C(=O)N[C@@H](CCCCN)C(=O)N[C@@H](C(N)=O)c1ccc(OCc2ccc3ccccc3c2)cc1 | < 30 | 92.6 | – | 192
Cc1cccc(COc2ccc([C@@H](NC(=O)[C@H](CCCCN)NC(=O)[C@H](CCCNC(=N)N)NC(=O)c3ccccc3)C(N)=O)cc2)c1 | < 30 | 85.2 | – | 309
N=C(N)NCCC[C@H](NC(=O)c1cccc(C=O)c1)C(=O)N[C@@H](CCCCN)C(=O)N[C@@H](C(N)=O)c1ccc(OCc2ccccc2)cc1 | < 30 | 97.4 | – | 164
N=C(N)NCCC[C@H](NC(=O)c1sccc1Cl)C(=O)N[C@@H](CCCCN)C(=O)N[C@@H](C(N)=O)c1ccc(OCc2ccccc2)cc1 | < 30 | 95.2 | – | 194
